Measurements from ChEMBL document CHEMBL4325822, “Discovery of a tetrazolyl β-carboline with in vitro and in vivo osteoprotective activity under estrogen-deficient conditions” (Medchemcomm, 2018).
Active and inactive are the calls of the source. No cut-off for these calls is given here.

Columns and labels:
Rattus norvegicus [1] = assay: Antiosteoporotic activity in Sprague-Dawley rat model of OVX-induced bone loss assessed as protection against microarchitectural deterioration by measuring trabecular separation at 5 mg/kg, po via gavage for 12 weeks by microcomputed tomographic analysis (reference value: 1.31 +/- 0.06 millimeter); type: functional
Summary of the method: (§1)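 Adult female Sprague-Dawley rats were ovariectomized and left 12 weeks to become osteopenic. They then received 12 weeks of once-daily oral gavage (1% gum acacia vehicle) or subcutaneous estradiol, five days a week. Femurs were collected at sacrifice and scanned by micro-CT for BMD and trabecular microarchitecture. Ten rats per group; mean ± SEM.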

Rattus norvegicus [2] = assay: Antiosteoporotic activity in Sprague-Dawley rat model of OVX-induced bone loss assessed as protection against microarchitectural deterioration by measuring trabecular separation at 1 mg/kg, po via gavage for 12 weeks by microcomputed tomographic analysis (reference value: 1.31 +/- 0.06 millimeter); type: functional; summary of the method: as §1
Calvarial osteoblast = assay: Osteoprotective activity in Sprague-Dawley rat calvarial osteoblasts assessed as reduction in TNFalpha-induced apoptosis at 100 pM after 24 hrs by Annexin V/propidium iodide staining based FACS analysis relative to control; type: functional; design: scale not given: the % may be the effect or the level left
Summary of the method: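 Osteoblasts at 50–60% confluence, serum-withdrawn 3 h. Then 24 h with TNFα in α-MEM with 0.5% FBS, with 10 nM E2 as comparator. Annexin-V-FITC/PI staining, analysed by flow cytometry.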

Rattus norvegicus [3] = assay: Antiosteoporotic activity in Sprague-Dawley rat model of OVX-induced bone loss assessed as increase in mineralization at 1 to 5 mg/kg, po via gavage for 12 weeks measured 18 days post last dose by alizarin red-S staining based assay relative to control; type: functional
Summary of the method: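 After 12 weeks of in vivo treatment of ovariectomized rats, femoral bone marrow was flushed. It was cultured 18 days in differentiation medium (10 nM dexamethasone, 10 mM β-glycerophosphate, 50 µg·mL⁻¹ ascorbic acid). Mineralized nodules were stained with alizarin red-S, and the stain was extracted for quantitation.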

[4] = Toxicity in Sprague-Dawley rat model of OVX-induced bone loss assessed as total uterine area at 1 mg/kg, po via gavage for 12 weeks (reference value: 0.11 +/- 0.003 mm2); type: organism-based; conditions: in vivo, 2016 h
[5] = Toxicity in Sprague-Dawley rat model of OVX-induced bone loss assessed as luminal area at 5 mg/kg, po via gavage for 12 weeks (reference value: 0.01 +/- 0.0004 mm2); type: organism-based; conditions: in vivo, 2016 h
[6] = Antioxidant activity assessed as SNP-induced nitric oxide free radical scavenging activity at 250 ug/ml after 150 mins by Griess reagent based method relative to control; type: functional
Summary of the method: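 Serial dilutions (1000 to 1.95 µg·ml⁻¹) were mixed with sodium nitroprusside (10 mM) and incubated 150 min. An equal volume of Griess reagent was added, and absorbance was read at 546 nm. Percentage scavenging was calculated relative to the control without compound.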

[7] = Antioxidant activity assessed as DPPH radical scavenging activity at 1000 ug/ml after 30 mins by spectrophotometric method relative to control; type: functional
Summary of the method: (§2)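 The compound was serially diluted from 1000 to 1.95 µg·ml⁻¹ and mixed 1:1 with DPPH in methanol. After 30 min at room temperature, absorbance was read at 517 nm. Scavenging (%) = [(Abc − Abs)/Abc] × 100, where Abc is DPPH without compound.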

[8] = Increase in OCN mRNA expression in Sprague-Dawley rat calvarial osteoblasts at 100 pM by RT-PCR method relative to control; type: functional, Calvarial osteoblast
Summary of the method: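 Primary calvarial osteoblasts were lysed in TRIzol after treatment, and total RNA was extracted. Transcripts were quantified by real-time PCR using the comparative CT (ΔΔCT) method.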

[9] = Induction of osteoblast differentiation in Sprague-Dawley rat calvarial osteoblasts assessed as alkaline phosphatase activity after 48 hrs using PNPP as substrate by spectrophotometric method; type: functional, cell-based; conditions: Rattus norvegicus, Sprague-Dawley, Calvarial osteoblast, 48 h; read-out: EC50
Summary of the method: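 Calvarial osteoblasts at 2 × 10³ cells/well. Treated 48 h with varied concentrations in differentiation medium (5% charcoal-treated FBS, 10 mM β-glycerophosphate, 50 µg·mL⁻¹ ascorbic acid). Total ALP read with PNPP substrate at 405 nm. Cell-free wells check for compound interference with substrate or absorbance.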

[10] = target: I-kappa-B kinase (Rattus norvegicus) (UniProt Q9QY78+G3V926+Q6TMG5); assay: Inhibition of IKK in Sprague-Dawley rat calvarial osteoblasts assessed as reduction in TNFalpha-induced NFkB nuclear translocation at 100 pM after 24 hrs by immunofluorescence assay; type: cell-based; conditions: Calvarial osteoblast
Summary of the method: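 Primary rat osteoblasts on chamber slides given TNFα (10 ng·ml⁻¹) for 24 h, with or without treatment. Then 4% PFA fixation, 0.1% Triton X-100, anti-NF-κB overnight, and Cy3 anti-rabbit secondary. Fluorescence imaged at excitation 552 nm, emission 570 nm.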

[11] = Toxicity in Sprague-Dawley rat model of OVX-induced bone loss assessed as luminal epithelial height at 5 mg/kg, po via gavage for 12 weeks (reference value: 27.29 +/- 0.96 umeter); type: organism-based; conditions: in vivo, 2016 h
[12] = Antioxidant activity assessed as DPPH radical scavenging activity at 3.9 ug/ml after 30 mins by spectrophotometric method relative to control; type: functional; summary of the method: as §2
Rattus norvegicus [13] = assay: Antiosteoporotic activity in Sprague-Dawley rat model of OVX-induced bone loss assessed as increase in femoral bone strength by measuring energy at 1 mg/kg, po via gavage for 12 weeks by 3 point bending test (reference value: 46.27 +/- 4.36 mJ); type: functional
Rattus norvegicus [14] = assay: Antiosteoporotic activity in Sprague-Dawley rat model of OVX-induced bone loss assessed as mineral apposition rate at 5 mg/kg, po via gavage for 12 weeks by microcomputed tomographic analysis (reference value: 0.169 +/- 0.004 umeter/day); type: functional
Summary of the method: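 Female Sprague-Dawley rats, 10-12 weeks old, ten per group, were ovariectomized and left 12 weeks for osteopenia. They were then dosed once daily by oral gavage for 12 weeks in 1% gum acacia vehicle. The estradiol arm received 100 µg·kg⁻¹ subcutaneously five days a week. Tetracycline and calcein were given intraperitoneally at 20 mg·kg⁻¹ each. Femur cross-sections (50 µm) were imaged by fluorescence microscopy for MAR and BFR.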

**Q.** With `CCOC(=O)c1cc2c([nH]c3ccccc32)c(C(c2nnnn2C(C)(C)C)N2CCN(C)CC2)n1` (stereo not given) as the compound, how does the Activity (Rattus norvegicus [1]) read?
**A.** Its Activity is 0.87 mm.

**Q.** What about the Activity (Rattus norvegicus [2]) of the same compound?
**A.** Its Activity is 0.73 mm.

**Q.** What about the Activity (Calvarial osteoblast) of the same compound?
**A.** Its Activity is 47%.

**Q.** And the “fold change (FC)” value (Rattus norvegicus [3])?
**A.** The value was 1.4 - 1.5.

**Q.** And the Activity [4]?
**A.** The Activity was 0.14 mm2.

**Q.** What about the Activity [5] of the same compound?
**A.** Its Activity is 0.012 mm2.

**Q.** And the Activity [6]?
**A.** The Activity was 30.7%.

**Q.** And the Activity [7]?
**A.** Its Activity is 47.8%.

**Q.** What about the “fold change (FC)” value [8] of the same compound?
**A.** The value was 1.8 - 4.6.

**Q.** And the EC50 [9]?
**A.** Its EC50 is 900 nM.

**Q.** What about the inhibition [10] of the same compound?
**A.** The inhibition was “Active”.

**Q.** And the Activity [11]?
**A.** Its Activity is 3.61 um.

**Q.** What about the Activity [12] of the same compound?
**A.** Its Activity is 3.82%.

**Q.** What about the Activity (Rattus norvegicus [13]) of the same compound?
**A.** Its Activity is 70.55 mJ.

**Q.** What about the Activity (Rattus norvegicus [14]) of the same compound?
**A.** Its Activity is 0.92 micrometer/day.
